In the library only some 1.8% were active in any assay of this set; here they are far more common.
PAD4 inh: blocks human protein arginine deiminase 4 | Q9UM07 | recombinant PAD4, RCA probe fluorescence polarization | inhibition, % at 6.36 µM | actives 0.41% (n = 330,000) | AID 485272;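 active means percent inhibition above a cutoff equal to the mean of all tested compounds plus 3 SD, cut at about 15% in these data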;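 further: 0% = PAD4 with RCA probe and DMSO and 100% = probe without PAD4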
Apaf-1 inh: blocks human Apaf-1 apoptosome activity; inhibition, % at 20 µM; reconstituted apoptosome caspase-3 activity, DEVD-Rh110 fluorescence; actives 0.71% (n = 330,000); AID 489030; O14727; active means inhibition of at least 40% at 20 µM;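 further: plate controls were DMSO wells for no effect and DEVD-CHO caspase inhibitor wells for full effect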
Target sequence (O14727 whole entry, looked up): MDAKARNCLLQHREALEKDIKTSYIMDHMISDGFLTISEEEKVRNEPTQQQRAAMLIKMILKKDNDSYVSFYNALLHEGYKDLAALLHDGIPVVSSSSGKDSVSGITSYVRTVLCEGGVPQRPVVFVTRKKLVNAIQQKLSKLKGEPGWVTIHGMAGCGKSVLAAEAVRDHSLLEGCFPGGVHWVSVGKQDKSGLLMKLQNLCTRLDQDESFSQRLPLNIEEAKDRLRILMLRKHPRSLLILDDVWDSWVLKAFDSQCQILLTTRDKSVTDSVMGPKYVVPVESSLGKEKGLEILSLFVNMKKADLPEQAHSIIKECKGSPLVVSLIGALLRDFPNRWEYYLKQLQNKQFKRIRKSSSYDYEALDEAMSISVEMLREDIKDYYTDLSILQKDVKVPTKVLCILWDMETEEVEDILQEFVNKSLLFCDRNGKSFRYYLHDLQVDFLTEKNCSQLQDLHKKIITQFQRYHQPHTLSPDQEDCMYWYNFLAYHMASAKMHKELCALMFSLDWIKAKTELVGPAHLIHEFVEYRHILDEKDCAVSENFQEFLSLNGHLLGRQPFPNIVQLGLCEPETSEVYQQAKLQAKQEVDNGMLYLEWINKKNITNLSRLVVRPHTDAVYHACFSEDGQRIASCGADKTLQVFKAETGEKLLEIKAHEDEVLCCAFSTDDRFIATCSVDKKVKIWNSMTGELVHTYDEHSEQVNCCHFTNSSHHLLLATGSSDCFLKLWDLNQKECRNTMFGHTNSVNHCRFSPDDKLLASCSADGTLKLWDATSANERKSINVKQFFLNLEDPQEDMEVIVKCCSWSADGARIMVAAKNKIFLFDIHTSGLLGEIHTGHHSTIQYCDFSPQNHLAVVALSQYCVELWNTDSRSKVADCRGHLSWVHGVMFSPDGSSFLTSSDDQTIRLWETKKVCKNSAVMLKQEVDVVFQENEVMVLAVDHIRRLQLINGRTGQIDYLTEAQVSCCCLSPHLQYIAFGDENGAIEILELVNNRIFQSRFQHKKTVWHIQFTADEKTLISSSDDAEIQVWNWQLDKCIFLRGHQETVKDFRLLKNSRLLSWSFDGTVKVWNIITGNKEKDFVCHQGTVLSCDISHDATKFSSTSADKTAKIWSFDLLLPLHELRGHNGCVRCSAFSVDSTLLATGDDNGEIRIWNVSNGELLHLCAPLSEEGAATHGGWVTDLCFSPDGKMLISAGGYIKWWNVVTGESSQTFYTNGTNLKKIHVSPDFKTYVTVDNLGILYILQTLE
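Assay system – apoptosome proteins · Medium – Hepes buffer, pH 7.5 · Also added – cytochrome c with DEVD-Rh110 · Timing – 30 min compound preincubation, 50 min activation, room temperature · Detection – Rh110 fluorescence, excitation 480 nm, emission 540 nm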
GSTO1 inh: GSTO1 inhibition, counter-screen for RBBP9 inhibitors | P78417 | recombinant GSTO1, activity-based probe fluorescence polarization | inhibition, % at 5.96 µM | actives 1.1% (n = 300,000);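 active means inhibition above the campaign mean inhibition plus 3 SD, cut at about 35% in these data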;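 further: 0% = GSTO1-1 with DMSO and 100% = wells lacking GSTO1-1 enzyme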
Fh CTSL1 inh: counter-screen for PFM18AAP inhibitors: inhibitors of F. hepatica cathepsin L1 | recombinant F. hepatica cathepsin L1, Z-Leu-Arg-MCA fluorescence | inhibition, % at 5.96 µM | actives 0.49% (n = 300,000);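 active means inhibition above the mean of all tested compounds plus 3 SD, set per screening campaign, cut at about 17% in these data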;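 further: 0% = plate median of test compound wells and 100% = 1 µM Z-Phe-Ala-diazomethylketone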
TDP2 absorb: blocks human TDP2 phosphodiesterase activity; actives 0.34% (n = 370,000); inhibition, % at 12.8 µM; recombinant TDP2, T5PNP hydrolysis, p-nitrophenol absorbance 415 nm; O95551;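 active means inhibition above the mean of all tested compounds plus 3 SD, set per campaign, cut at about 25% in these data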;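 further: 0% = DMSO with enzyme and 100% = buffer with substrate but no TDP2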
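Incubation: 2 h at 37 °C; Test system: recombinant human TDP2; Quantity: enzyme 120 nM; Read-out basis: percent inhibition; Medium: 50 mM Tris-HCl pH 7.5 with Mg2+, KCl, DTT, BSA; Repeats: single replicate; Compound: 12.8 µM single point, 1% DMSO; Signal: epi absorbance; Reagent: 5 mM T5PNP chromogenic substrate; Benchmarks: no-enzyme high, DMSO-plus-enzyme low.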
GSTO1 inh conf: confirmation of human GSTO1 inhibitors; recombinant GSTO1, probe fluorescence polarization; AID 2176; inhibition, % at 5.96 µM; shares compounds with GSTO1 inh; actives 54% (n = 2,400);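 active means inhibition above the primary screen's cutoff, its mean inhibition plus 3 SD, cut at about 35% in these data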;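 further: loss of polarization as inhibitors block binding of rhodamine sulfonate ester activity probe; 0% = GSTO1 with DMSO and 100% = wells lacking GSTO1 enzyme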
GSTO1 recomb ABPP: inhibitors of recombinant human GSTO1; actives 30% (n = 130); shares compounds with GSTO1 inh; AID 463110; gel ABPP SE-Rh probe fluorescence; inhibition, % at 1 µM;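 active means inhibition of the enzyme GSTO1 above about 75%, limit read from the data; inactive means inhibition below that limit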
* = called active by the depositor.

What do the screens show for `COc1cccc(/C=C2\CC3(OC(=O)c4ccccc4)CCCN2C3)c1` (stereo not given)?
TDP2 absorb: 3.5

How did O=C(OCC#CCSc1nnc(-c2ccccc2)o1)c1ccc(F)cc1 do in these assays?
TDP2 absorb: 0.3

What do the screens show for `CC(=O)CCN1CCSCCS1(=O)=O`?
TDP2 absorb: -0.1

Results for COc1c2c(c(C)c3c1C(=O)OC3)O[C@@]1(C)CC[C@@]3(O)C(C)(C)OC(=O)CC[C@]3(C)[C@H]1C2 ?
PAD4 inh: 2.4; Apaf-1 inh: 6.0; GSTO1 inh: 6.9; Fh CTSL1 inh: 25.3*; TDP2 absorb: 0.4

What do the screens show for `C[C@H]1C2CC(OC(=O)Nc3ccc(C#N)cc3)C(C2)[C@H]2CCCCN21` (stereo not given in full)?
TDP2 absorb: 3.7

Results for C#CCOCCOCCOCCNc1nc(N2CCOCC2)nc(N2CCN(C(=O)CCCCCCCCCCNC(=O)Cn3cc(CCCCCN)nn3)CC2)n1 ?
PAD4 inh: 0.2; Apaf-1 inh: 25.7; GSTO1 inh: -2.4; Fh CTSL1 inh: -0.5; TDP2 absorb: 7.7

Results for Cc1ccccc1-n1ncc2c([N+](=O)[O-])cc([N+](=O)[O-])cc21 ?
PAD4 inh: -8.1; Apaf-1 inh: 7.9; GSTO1 inh: 39.0*; Fh CTSL1 inh: 0.5; TDP2 absorb: -2.8; GSTO1 inh conf: 3.2

How did CCCC(=O)N1CCC(NS(=O)(=O)c2ccc3c(c2)CCN3C(C)=O)CC1 do in these assays?
TDP2 absorb: -4.5

How did CCOC(=O)c1c(C)n(C)c2cc(Br)c(O)c(O)c12 do in these assays?
PAD4 inh: -10.1; Apaf-1 inh: 21.9; GSTO1 inh: 44.8*; Fh CTSL1 inh: -3.5; TDP2 absorb: -4.0; GSTO1 inh conf: 12.9

Results for COc1ccc2nc(-c3ccco3)c(-c3ccco3)nc2c1 ?
PAD4 inh: 2.5; Apaf-1 inh: 38.6; GSTO1 inh: 71.9*; Fh CTSL1 inh: 10.9; TDP2 absorb: 15.4; GSTO1 inh conf: 41.0*

Results for O=C(/C=C/c1ccccc1Cl)NC1CCCCC1 ?
PAD4 inh: 0.8; Apaf-1 inh: 10.5; GSTO1 inh: 4.9; Fh CTSL1 inh: 0.7; TDP2 absorb: 10.7

How did S=C(NCc1ccccc1)Nc1cccc2cnccc12 do in these assays?
PAD4 inh: -4.2; Apaf-1 inh: 3.5; GSTO1 inh: 3.4; Fh CTSL1 inh: -1.4; TDP2 absorb: -0.4

What do the screens show for `CC(C)N(C(=O)CN(C#N)c1nc(N(C)C)nc(N(C)C)n1)c1ccccc1`?
PAD4 inh: 2.3; Apaf-1 inh: 3.2; GSTO1 inh: 5.8; Fh CTSL1 inh: -0.2; TDP2 absorb: 18.9

Results for COc1ccc(C)cc1NCc1cc(=O)oc2cc(-c3ccccc3)c(O)cc12 ?
PAD4 inh: -0.6; Apaf-1 inh: 5.5; GSTO1 inh: 5.2; Fh CTSL1 inh: -2.6; TDP2 absorb: -6.0

What do the screens show for `Cc1cc(C(=O)NNC(=S)NC(=O)/C=C/c2ccccc2Cl)n[nH]1`?
PAD4 inh: -0.3; Apaf-1 inh: -1.4; GSTO1 inh: 57.9*; Fh CTSL1 inh: -2.0; TDP2 absorb: -12.4; GSTO1 inh conf: 9.9

How did Cc1coc2c1C(=O)C(=O)c1c-2ccc2c(C)cccc12 do in these assays?
PAD4 inh: -4.0; Apaf-1 inh: 96.0*; GSTO1 inh: 97.4*; Fh CTSL1 inh: 94.2*; GSTO1 inh conf: 57.3*

Results for Fc1ccc(-[n+]2nc(Nc3ccccc3)sc2-c2c(Cl)cccc2Cl)cc1 ?
PAD4 inh: 5.4; Apaf-1 inh: 33.1; GSTO1 inh: 2.4; Fh CTSL1 inh: -1.4; TDP2 absorb: -14.4

What do the screens show for `O=C1NN(c2ccccc2)C(=O)/C1=C/c1ccc(Sc2cccc3ccccc23)o1`?
PAD4 inh: 0.6; Apaf-1 inh: 16.0; GSTO1 inh: 48.8*; Fh CTSL1 inh: 5.8; TDP2 absorb: -15.8; GSTO1 inh conf: 65.5*

How did Cc1c(N=c2c(=O)c3ccccc3c2=O)c(=O)n(-c2ccccc2)n1C do in these assays?
PAD4 inh: -6.0; Apaf-1 inh: 21.9; GSTO1 inh: 57.0*; Fh CTSL1 inh: 56.4*; GSTO1 inh conf: 76.8*

Results for CCCCNC(=O)C[C@H]1C[C@@]2(C(=O)OC)C(=C[C@H](C(C)(C)C)O[C@@H]2C)N(Cc2ccc3c(c2)OCO3)C1=O ?
TDP2 absorb: 1.9

What do the screens show for `CC(C)C1Nc2ccc(S(N)(=O)=O)cc2C2C=CCC21` (stereo not given)?
PAD4 inh: -13.0; Apaf-1 inh: 38.6; GSTO1 inh: 16.5; Fh CTSL1 inh: -0.2; TDP2 absorb: -4.6

How did Cc1c2cc(O)c(=O)cc-2oc2cc(O)c(O)cc12 do in these assays?
PAD4 inh: 64.8*; Apaf-1 inh: 38.1; GSTO1 inh: 95.9*; Fh CTSL1 inh: -14.8; TDP2 absorb: 45.8*; GSTO1 inh conf: 106.9*

Results for O=C(NCCO)Nc1ccc2nc(-c3ccco3)c(-c3ccco3)nc2c1 ?
PAD4 inh: 18.4*; Apaf-1 inh: 70.6*; GSTO1 inh: 65.3*; Fh CTSL1 inh: 3.1; GSTO1 inh conf: 41.7*

Results for O=C(CCl)Nc1c2c(nn1-c1ccccc1)CSC2 ?
PAD4 inh: 1.3; Apaf-1 inh: 6.6; GSTO1 inh: 97.9*; Fh CTSL1 inh: 79.7*; TDP2 absorb: 7.9; GSTO1 inh conf: 98.0*

What do the screens show for `C=C1CCC[C@]2(C)C[C@H]3OC(=O)C(CNCCN(C)C)[C@H]3CC12` (stereo not given in full)?
PAD4 inh: 1.6; Apaf-1 inh: 4.0; GSTO1 inh: -1.9; Fh CTSL1 inh: -4.6; TDP2 absorb: -9.8

How did COc1ccc(-c2oc(NC(=O)CCl)c(C#N)c2-c2ccc(OC)cc2)cc1 do in these assays?
PAD4 inh: 13.7; Apaf-1 inh: 12.4; GSTO1 inh: 76.0*; Fh CTSL1 inh: 61.1*; TDP2 absorb: -10.4; GSTO1 inh conf: 86.3*

What do the screens show for `O=C1c2ccccc2C(=O)c2c1ccc1c(=O)n(C3CCCCC3)[nH]c21`?
PAD4 inh: 0.7; Apaf-1 inh: 2.4; GSTO1 inh: 3.7; Fh CTSL1 inh: 2.5; TDP2 absorb: 14.0

How did O=C1CSc2ccc(S(=O)(=O)CCC(=O)NC3CCCCC3)cc2N1 do in these assays?
PAD4 inh: -8.2; Apaf-1 inh: 0.3; GSTO1 inh: 53.0*; Fh CTSL1 inh: -8.4; TDP2 absorb: -7.2; GSTO1 inh conf: 3.9

Results for Nc1ccn([C@@H]2O[C@H](C(=O)N[C@H](Cc3ccccc3)C(=O)N[C@H]3CCCCNC3=O)[C@@H](O)[C@H]2O)c(=O)n1 ?
TDP2 absorb: 4.4

What do the screens show for `O=S1(=O)c2c(NCc3ccco3)cccc2Oc2ccccc2CN1Cc1cn(Cc2ccccc2C(F)(F)F)nn1`?
TDP2 absorb: 12.0

Source: PubChem (several laboratories)
